Screens from PubChem.
The list is not random: actives were taken first. Their share in the collection is about 1.2%.
CAL PDZ FP-1: inhibitors of human CAL PDZ peptide binding; purified CAL PDZ, TMR-peptide fluorescence polarization, 1 h; inhibition, % at 24.9 µM; 300,000 compounds, 0.92% hits; AID 602252;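 active = mean inhibition of at least 30% with at least half of replicates also reaching 30%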;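 also: 0% = DMSO neutral control and 100% = excess unlabeled competitor peptide PRC23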
ARNT-TACC3 inh: disrupts binding between human ARNT and TACC3; Q9Y6A5; AlphaScreen His-ARNT PAS-B/GST-TACC3 binding, luminescence; TACC3 fragment carries E629A point mutation; 390,000 compounds, 0.66% hits; inhibition, % at 9.99 µM;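 active = mean inhibition of replicates at least 50% and at least half of replicates each reaching 50%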;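 also: 0% = complete ARNT plus TACC3 wells and 100% = ARNT alone without TACC3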
CaV13 FRET inh: Disruptors of the CACNA1D IQ motif to Ca2+-dependent inactivation inhibitor domain association, primary screening, Förster resonance energy transfer in intact living …; HEK cells, CFP/YFP FRET ICDI-IQ, plate reader, 10 min; percent FRET-ratio fall versus neutral wells; inhibition, % at 12.3 µM; 340,000 compounds, 0.098% hits; AID 743397;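 active = mean replicate inhibition of at least 30% and at least 1% of replicates passing that level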;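 also: 0% = median of the neutral control wells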
CAL PDZ FP-2: blocks peptide binding to human CAL PDZ domain | inhibition, % at 20 µM | AID 504414 | purified CAL PDZ, TMR-peptide fluorescence polarization, 1 h | Q9HD26 | 330,000 compounds, 0.02% hits;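 active = highest replicate inhibition of at least 40%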;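 also: plate controls were DMSO neutral control wells for no effect and unlabeled competitor peptide control wells for full effect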
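Test system: purified CerCALP PDZ construct; Compound dosing: one concentration, 20 µM compound; Also added: TMR-labelled reporter peptide T*-PRC34 bound in PDZ groove; Read-out: inhibition from polarization loss; Controls: unlabelled peptide and DMSO controls; Signal: FP readout, S and P plane fluorescence; Incubation: 1 h at RT.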
* marks the source's active call; other numbers are inactive results.

Nc1nc(-c2ccccc2)cn1N was read as CAL PDZ FP-1 -1.0, ARNT-TACC3 inh 48.3* and CAL PDZ FP-2 -0.4.
`CCCCn1c(N)c(N(CC)C(=O)c2ccccc2F)c(=O)[nH]c1=O` gave CAL PDZ FP-1 33.0*, ARNT-TACC3 inh 3.7, CaV13 FRET inh -4.1 and CAL PDZ FP-2 -0.4.
COc1ccc(Cl)cc1CNCCCSc1ncccn1 was read as CAL PDZ FP-1 -0.7, ARNT-TACC3 inh 4.9, CaV13 FRET inh -3.1 and CAL PDZ FP-2 -0.1.
`CCc1ccc(S(=O)(=O)/N=C2/C=C(Sc3ncn[nH]3)C(=O)c3ccccc32)cc1` gave CAL PDZ FP-1 5.3, ARNT-TACC3 inh 35.8* and CAL PDZ FP-2 28.2.
Screening O=C(c1ccccc1F)N1C[C@@H]2[C@H](c3ccccc31)[C@@H](CO)N2C(=O)c1ccc(F)cc1 returned ARNT-TACC3 inh -0.1.
For O=C(Nc1cc(Cl)ccn1)C1CCN(S(=O)(=O)c2cccs2)CC1 the results were CAL PDZ FP-1 32.9*, ARNT-TACC3 inh 0.8 and CAL PDZ FP-2 -0.5.
Screening COc1ccccc1C(=O)Nc1ccc2c(c1)C(=O)N(C)[C@@H]1CC[C@@H](CC(=O)NCc3ccc(Cl)c(Cl)c3)O[C@@H]1CO2 returned ARNT-TACC3 inh -5.2.
`Cc1ccc(O)c(NC(=S)NC(=O)CC(C)C)c1` gave CAL PDZ FP-1 -0.6, ARNT-TACC3 inh 7.8, CaV13 FRET inh -5.6 and CAL PDZ FP-2 -2.0.
`C#CCOc1ccc(C2C(C#N)=C(N)Oc3cc(O)ccc32)cc1` (stereo not drawn) gave ARNT-TACC3 inh -7.1, CaV13 FRET inh active and CAL PDZ FP-2 -4.8.
Screening Cc1ccc2[nH]c3nc(SCCN4CCOCC4)nnc3c2c1 returned CAL PDZ FP-1 -3.5, ARNT-TACC3 inh 2.9, CaV13 FRET inh -6.1 and CAL PDZ FP-2 -0.7.
For O=C(C(c1ccccc1)c1ccccc1)N1CCN(Cc2ccccn2)CC1 the results were CAL PDZ FP-1 30.6*, ARNT-TACC3 inh 0.7 and CAL PDZ FP-2 -0.5.
`CC1CC2(C)Oc3ccccc3C3OCC1(CO)C(C)C32` (stereo not drawn) gave CAL PDZ FP-1 -2.4, ARNT-TACC3 inh 0.9, CaV13 FRET inh -8.5 and CAL PDZ FP-2 -1.8.
`O=C(COC(=O)/C=C/c1ccc(Cl)c(Cl)c1)NC1CCS(=O)(=O)C1` (stereo not drawn) gave CAL PDZ FP-1 64.1*, ARNT-TACC3 inh -7.7, CaV13 FRET inh -18.7 and CAL PDZ FP-2 -0.5.
Screening N#C[C@@H]1[C@@H](c2ccc(-c3cccc(F)c3)cc2)[C@@H](CO)N1S(=O)(=O)c1cccc(F)c1 returned ARNT-TACC3 inh -22.8.
For CCCc1sc(N/N=C/c2ccccn2)nc1-c1ccc(Br)cc1 the results were CAL PDZ FP-1 -1.3, ARNT-TACC3 inh 33.1*, CaV13 FRET inh -10.2 and CAL PDZ FP-2 -2.1.
Screening CC(O)c1cccc(NC(=O)CC(c2ccccc2)c2ccccc2)c1 (stereo not drawn) returned CAL PDZ FP-1 5.1, ARNT-TACC3 inh 15.1, CaV13 FRET inh -5.6 and CAL PDZ FP-2 -3.4.
Screening O=C(COC(=O)/C=C/c1ccc(Cl)c(Cl)c1)NC1CCCC1 returned CAL PDZ FP-1 -7.0, ARNT-TACC3 inh -3.9, CaV13 FRET inh -2.5 and CAL PDZ FP-2 -0.4.
`N#Cc1cccc(-c2ccc3c(c2)[C@@H]2[C@@H](CCN2Cc2ccncc2)[C@@H](CO)N3)c1` gave ARNT-TACC3 inh 24.6*.
CC(C)NC(=O)N(C)C[C@H]1OCCCC[C@@H](C)Oc2ccc(NS(=O)(=O)c3cn(C)cn3)cc2C(=O)N([C@@H](C)CO)C[C@@H]1C was read as ARNT-TACC3 inh 2.5.
Screening Cc1ccc(SCC(=O)Nc2ccc3c(c2)C(=O)N(C)C3=O)cc1 returned CAL PDZ FP-1 179.4*, ARNT-TACC3 inh -1.0, CaV13 FRET inh -7.3 and CAL PDZ FP-2 -2.4.
CCN(c1ccccc1)S(=O)(=O)c1cc(CN2C(=O)c3cccnc3C2=O)ccc1OC was read as CAL PDZ FP-1 -8.0, ARNT-TACC3 inh 35.6, CaV13 FRET inh -4.3 and CAL PDZ FP-2 -1.3.
CCN(C(=O)c1ccc(=O)n(C)n1)c1c(N)n(Cc2ccccc2)c(=O)[nH]c1=O was read as CAL PDZ FP-1 37.7*, ARNT-TACC3 inh -26.5, CaV13 FRET inh -6.2 and CAL PDZ FP-2 0.6.
